Each structure is given as a SMILES string.

The nature of series [1]: Toxicity in C57BL/6 mouse assessed as memory impairment at 0.3 mg/kg, ip incubated for 30 mins by novel object recognition test. It is filed as organism-based. The note with it: in vivo, 0.5 h.
Series [2] can be described thus: Toxicity in C57BL/6 mouse assessed as spontaneous locomotor activity at 10 mg/kg, ip incubated for 30 mins. It is filed as organism-based. The settings on record: in vivo, 0.5 h.
Series [3] addresses 5-hydroxytryptamine receptor 4 (Homo sapiens, UniProt Q13639). In words: Binding affinity to human recombinant 5HT4 receptor assessed as inhibition constant incubated for 60 mins.
Series [4] can be described thus: Drug metabolism in human liver microsome measured at 10 mins by UPLC/QE-orbitrap-MS method. It is filed as ADME. The note with it: microsomes. Summed up: (§1)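 Test compound as fumarate salt incubated with human, dog, mouse or rat liver microsomes over 0–60 min. Parent remaining measured by UPLC/QE-orbitrap-MS as relative LC/MS peak area (% of 0 min), n = 1.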
Background: Liver microsomes are a subcellular fraction often used to study metabolism.

A short description of series [5]: Drug metabolism in dog liver microsome measured at 10 mins by UPLC/QE-orbitrap-MS method. It is filed as ADME, Canis lupus familiaris. The settings on record: microsomes. Summed up:
as §1

Series [6] in a line: Drug metabolism in mouse liver microsome measured at 10 mins by UPLC/QE-orbitrap-MS method. The class given is ADME. The note with it: microsomes. A digest of the protocol:
as §1

Series [7] is described as follows: Drug metabolism in rat liver microsome measured at 10 mins by UPLC/QE-orbitrap-MS method. It is filed as ADME. The settings on record: microsomes. Summed up: as §1
Series [8] is described as follows: Drug metabolism in dog liver microsome measured at 20 mins by UPLC/QE-orbitrap-MS method. It is filed as ADME, Canis lupus familiaris. The settings on record: microsomes. Summed up: as §1
A short description of series [9]: Drug metabolism in mouse liver microsome measured at 20 mins by UPLC/QE-orbitrap-MS method. It is filed as ADME. The note with it: microsomes. Summed up: as §1
A short description of series [10]: Drug metabolism in rat liver microsome measured at 20 mins by UPLC/QE-orbitrap-MS method. It is filed as ADME. The settings on record: microsomes. Summed up:
as §1

The nature of series [11]: Drug metabolism in human liver microsome measured at 40 mins by UPLC/QE-orbitrap-MS method. The note with it: microsomes. It is filed as ADME. Summed up:
as §1

Series [12] is described as follows: Drug metabolism in dog liver microsome measured at 40 mins by UPLC/QE-orbitrap-MS method. It is filed as ADME, Canis lupus familiaris. The note with it: microsomes. Summed up: as §1
Series [13] in a line: Drug metabolism in mouse liver microsome measured at 40 mins by UPLC/QE-orbitrap-MS method. It is filed as ADME. The note with it: microsomes. Summed up: as §1
A short description of series [14]: Drug metabolism in rat liver microsome measured at 40 mins by UPLC/QE-orbitrap-MS method. It is filed as ADME. The note with it: microsomes. Summed up:
as §1

The nature of series [15]: Drug metabolism in human liver microsome measured at 60 mins by UPLC/QE-orbitrap-MS method. The class given is ADME. The note with it: microsomes, 1 h. Summed up:
as §1

Series [16] can be described thus: Drug metabolism in dog liver microsome measured at 60 mins by UPLC/QE-orbitrap-MS method. It is filed as ADME, Canis lupus familiaris. The settings on record: microsomes, 1 h. Summed up: as §1
Series [17] can be described thus: Drug metabolism in rat liver microsome measured at 60 mins by UPLC/QE-orbitrap-MS method. It is filed as ADME. The settings on record: microsomes, 1 h. A digest of the protocol: as §1
In a further series the target is T1, Cytochrome P450 1A2 (Homo sapiens, UniProt P05177).
T1 sequence (P05177 whole entry): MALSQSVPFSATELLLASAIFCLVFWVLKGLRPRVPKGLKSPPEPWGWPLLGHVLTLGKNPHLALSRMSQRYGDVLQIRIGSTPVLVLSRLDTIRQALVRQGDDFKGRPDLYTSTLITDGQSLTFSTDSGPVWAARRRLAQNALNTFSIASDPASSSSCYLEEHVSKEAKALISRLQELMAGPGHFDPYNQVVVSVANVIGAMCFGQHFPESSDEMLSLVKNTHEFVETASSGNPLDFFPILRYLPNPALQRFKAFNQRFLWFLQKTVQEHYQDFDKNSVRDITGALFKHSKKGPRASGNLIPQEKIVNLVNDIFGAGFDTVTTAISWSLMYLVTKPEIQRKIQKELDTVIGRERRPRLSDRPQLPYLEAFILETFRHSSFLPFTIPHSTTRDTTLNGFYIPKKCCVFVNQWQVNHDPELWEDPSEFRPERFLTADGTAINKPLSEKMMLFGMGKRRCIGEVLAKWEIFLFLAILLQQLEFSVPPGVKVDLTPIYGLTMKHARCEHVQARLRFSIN
Nature of the series: Inhibition of CYP1A2 in human liver microsomes using phenacetin as substrate. It is filed as ADME, Microsome. A digest of the protocol:
(§2)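 Human liver microsomes with a cocktail of CYP-specific probe substrates; metabolite formation monitored for each probe reaction. Test compound (fumarate) at 0.01, 0.1, 1, 10 and 100 μM. Control inhibitors run at a single concentration for each probe reaction. IC50 estimated.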

The target in a further series is Cytochrome P450 2C19 (Homo sapiens, UniProt P33261). In words: Inhibition of CYP2C19 in human liver microsomes using omeprazole as substrate. It is filed as ADME, Microsome. A digest of the protocol: as §2
Sequence of Cytochrome P450 2C19 (P33261 whole entry): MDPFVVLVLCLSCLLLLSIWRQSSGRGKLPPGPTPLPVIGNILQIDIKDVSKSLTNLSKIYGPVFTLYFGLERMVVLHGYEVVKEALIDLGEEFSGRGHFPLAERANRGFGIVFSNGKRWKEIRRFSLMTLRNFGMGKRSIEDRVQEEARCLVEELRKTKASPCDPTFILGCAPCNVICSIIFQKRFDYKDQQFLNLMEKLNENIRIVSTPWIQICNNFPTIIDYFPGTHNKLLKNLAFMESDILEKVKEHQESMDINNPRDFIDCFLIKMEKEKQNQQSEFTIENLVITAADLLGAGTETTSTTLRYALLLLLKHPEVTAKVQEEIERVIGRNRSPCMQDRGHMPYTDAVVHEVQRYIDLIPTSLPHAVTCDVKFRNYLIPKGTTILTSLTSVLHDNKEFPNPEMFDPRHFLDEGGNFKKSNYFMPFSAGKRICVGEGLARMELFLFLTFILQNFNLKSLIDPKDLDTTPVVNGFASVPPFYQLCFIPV
Series [18] addresses T2, Cytochrome P450 3A4 (Homo sapiens, UniProt P08684). In words: Inhibition of CYP3A4 in human liver microsomes using Omeprazole as substrate. The class given is ADME, Microsome. A digest of the protocol:
as §2

The target of series [19] is T2, Cytochrome P450 3A4. Nature of the series: Inhibition of CYP3A4 in human liver microsomes using Testosterone as substrate. It is filed as ADME, Microsome. A digest of the protocol: as §2
Series [20] in a line: Clearance in C57BL6 mouse at 0.3 to 3 mg/kg, iv. The note with it: in vivo, dose 0.3-3 mg/kg. It is filed as ADME, organism-based. A digest of the protocol: (§3)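 Single iv dose of 0.3, 1 or 3 mg/kg in 0.9 % saline, three animals per dose (C57Bl6 mice, Wistar rats). Terminal cardiac-puncture blood under isoflurane at six time points. Plasma protein-precipitated and assayed by UHPLC–MS/MS (LLOQ 1 ng/mL). Parameters from non-compartmental analysis.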

Series [21] can be described thus: Half life in Wistar rat at 0.3 to 3 mg/kg, iv. It is filed as ADME, organism-based. The settings on record: in vivo, dose 0.3-3 mg/kg. A digest of the protocol: as §3
Series [22] can be described thus: MRT in Wistar rat at 0.3 to 3 mg/kg, iv. The note with it: in vivo, dose 0.3-3 mg/kg. It is filed as ADME, organism-based. A digest of the protocol: as §3

T2 sequence (P08684 whole entry): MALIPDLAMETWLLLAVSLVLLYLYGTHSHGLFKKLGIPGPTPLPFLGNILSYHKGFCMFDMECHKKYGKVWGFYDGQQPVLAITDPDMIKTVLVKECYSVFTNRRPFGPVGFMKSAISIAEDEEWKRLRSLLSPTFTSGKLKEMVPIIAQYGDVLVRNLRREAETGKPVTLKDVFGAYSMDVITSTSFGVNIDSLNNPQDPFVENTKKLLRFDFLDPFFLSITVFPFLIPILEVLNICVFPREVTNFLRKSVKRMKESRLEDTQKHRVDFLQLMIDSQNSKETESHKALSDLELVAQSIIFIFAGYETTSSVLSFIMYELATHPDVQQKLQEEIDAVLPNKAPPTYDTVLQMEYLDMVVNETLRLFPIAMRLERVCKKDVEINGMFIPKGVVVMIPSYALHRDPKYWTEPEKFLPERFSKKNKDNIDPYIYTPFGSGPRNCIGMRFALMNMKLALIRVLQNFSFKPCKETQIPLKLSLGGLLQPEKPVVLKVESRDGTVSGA
Sequence of 5-hydroxytryptamine receptor 4 (Q13639 whole entry): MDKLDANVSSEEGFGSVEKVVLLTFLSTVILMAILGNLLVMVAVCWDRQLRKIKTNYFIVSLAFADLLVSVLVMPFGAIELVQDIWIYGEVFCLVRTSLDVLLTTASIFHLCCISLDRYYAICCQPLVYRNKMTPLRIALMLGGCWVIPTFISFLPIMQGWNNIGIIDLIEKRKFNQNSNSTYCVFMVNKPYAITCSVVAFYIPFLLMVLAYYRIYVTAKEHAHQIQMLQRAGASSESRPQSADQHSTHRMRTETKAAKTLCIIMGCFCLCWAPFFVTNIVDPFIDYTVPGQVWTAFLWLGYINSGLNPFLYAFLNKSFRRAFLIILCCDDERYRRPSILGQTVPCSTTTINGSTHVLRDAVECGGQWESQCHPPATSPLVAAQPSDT

Regarding `COc1cc(N)c(F)cc1C(=O)CCC1CCN(CC2CCCCC2)CC1.O=C(O)/C=C/C(=O)O`, the Activity result in series [1] and in series [2] was “Non-toxic” in each case. Besides, the Ki in series [3] is 0.0163 µM. Besides, the Drug metabolism in [4] was 89%; in series [5] it was 77%; in series [6], 63%; in series [7], 26%; in series [8], 60%; in series [9], 44%. The Drug metabolism in series [10] stood at 10%; in series [11], 63%; in [12], 40%; in [13], 25%; in series [14], 6%; in series [15], 59%. The Drug metabolism in [16] is recorded as 29%; in series [17] it was 6%. Also, the IC50 against Cytochrome P450 1A2 worked out at 83.1 µM; on Cytochrome P450 2C19 it was 7.2 µM; against Cytochrome P450 3A4 [18], 5.4 µM; against Cytochrome P450 3A4 [19] it was 8 µM. In addition, the clearance in [20] was 35.5 mL/min/kg. This molecule showed a half-life in [21] of 46.1 min. For the same molecule, in series [22], the MRT turned out to be 69 min.

A word on the Ki: it is a measure of affinity in units of concentration, obtained from inhibition or displacement. By IC50 is commonly meant the concentration at which inhibition is half-maximal. Lower therefore signals greater potency. What is called clearance is the volume of plasma or blood freed of the substance per unit of time. Lower therefore signals a low capacity for elimination. As usually defined, the half-life is how long it takes for the measured level to halve. Read a high half-life as slow loss. One may read the MRT as the average time that molecules of a dose stay in the body.
